In ChEMBL document CHEMBL1129791, “Antipsoriatic anthrones with modulated redox properties. 3. 10-thio-substituted 1,8-dihydroxy-9(10H)-anthracenones as inhibitors of keratinocyte growth, 5-lipoxygenase, and the formation of 12(S)-HETE in mouse epidermis” (J Med Chem, 1996):

How the values were obtained:
[1] = system: HaCaT; assay: Compound was tested for activity of LDH(mU) release in HaCat cells after treatment with 2 uM compound; type: functional, Homo sapiens
Method in brief: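 Human HaCaT keratinocytes exposed to 2 µM compound for 4 h at 37 °C. Extracellular LDH measured by UV method with pyruvate and NADH, expressed as mU/mL. Vehicle controls run in parallel; N = 3.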

[2] = biological target: T1, Polyunsaturated fatty acid lipoxygenase ALOX12 (Mus musculus, UniProt P39655); assay: Tested for inhibition of 12-LO (12-lipoxygenase) as an inhibitor of 12(S)-HETE biosynthesis in mouse epidermal homogenates
T1 sequence (P39655 whole entry): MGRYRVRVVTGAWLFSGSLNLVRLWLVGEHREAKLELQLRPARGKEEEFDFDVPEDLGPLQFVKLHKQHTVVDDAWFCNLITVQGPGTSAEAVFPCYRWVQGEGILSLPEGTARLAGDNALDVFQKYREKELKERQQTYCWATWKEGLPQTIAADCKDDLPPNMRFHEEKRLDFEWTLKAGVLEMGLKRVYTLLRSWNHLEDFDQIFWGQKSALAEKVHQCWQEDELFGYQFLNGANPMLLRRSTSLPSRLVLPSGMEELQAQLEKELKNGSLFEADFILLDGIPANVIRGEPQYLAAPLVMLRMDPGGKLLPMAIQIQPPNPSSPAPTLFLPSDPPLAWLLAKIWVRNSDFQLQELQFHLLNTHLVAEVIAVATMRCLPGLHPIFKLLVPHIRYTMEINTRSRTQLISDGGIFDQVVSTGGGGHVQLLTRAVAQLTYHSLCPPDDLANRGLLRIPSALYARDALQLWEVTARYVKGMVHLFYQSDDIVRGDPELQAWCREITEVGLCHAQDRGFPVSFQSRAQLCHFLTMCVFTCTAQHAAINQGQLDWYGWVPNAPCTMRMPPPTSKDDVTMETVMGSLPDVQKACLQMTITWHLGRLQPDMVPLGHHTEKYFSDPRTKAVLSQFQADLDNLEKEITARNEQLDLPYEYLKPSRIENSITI

[3] = Deoxyribose degradation (DD) as umol of malondialdehyde/mmol of deoxyribose released by 75 uM; type: functional
Method in brief: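 Deoxyribose degradation run in 30 mM KH2PO4-KOH buffer, pH 7.4, with 75 µM compound. Incubated 2 h at 37 °C in shaking water bath. TBA-reactive material read at 532 nm and expressed as µmol malondialdehyde per mmol deoxyribose.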

[4] = system: HaCaT; assay: Tested for antiproliferative activity against HaCaT cells; type: functional, cell-based; settings: Homo sapiens
Method in brief: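 HaCaT keratinocytes treated for 48 h. Dispersed cells counted by phase-contrast microscopy. Inhibition = (1 − test/control) × 100, using test N = 3 and control N = 6-8.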

[5] = biological target: T2, Arachidonate 5-lipoxygenase (Bos taurus, UniProt Q9BEG3); assay: Tested for inhibition of 5-lipoxygenase as inhibition of 5-HETE and LTB4 biosynthesis in bovine PMNL
T2 sequence (Q9BEG3 whole entry): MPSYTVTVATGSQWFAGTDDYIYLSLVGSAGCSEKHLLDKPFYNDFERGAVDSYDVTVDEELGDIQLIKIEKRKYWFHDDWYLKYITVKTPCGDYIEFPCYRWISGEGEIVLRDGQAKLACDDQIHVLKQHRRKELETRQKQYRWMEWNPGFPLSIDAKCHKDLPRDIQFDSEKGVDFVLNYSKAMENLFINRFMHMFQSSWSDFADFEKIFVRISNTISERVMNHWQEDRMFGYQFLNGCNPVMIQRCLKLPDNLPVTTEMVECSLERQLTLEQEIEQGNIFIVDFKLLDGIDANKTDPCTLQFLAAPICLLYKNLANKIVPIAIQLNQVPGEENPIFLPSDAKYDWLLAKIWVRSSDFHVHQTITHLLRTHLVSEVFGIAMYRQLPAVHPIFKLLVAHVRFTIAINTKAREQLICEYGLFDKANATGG

[6] = half life in DMSO at 25 degrees celsius; type: ADME
[7] = half life in ethanol at 25 degrees celsius; type: ADME
[8] = Half life in ethanol at 25 degrees celsius was determined; type: ADME
[9] = Acidity constant in aqueous solution was determined; type: ADME
Method in brief: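 UV absorption spectra recorded in buffer solutions spanning pH 2.5–12.0, with measured pH values corrected where needed. Absorbance at pH 2.5 was taken as the neutral species and at pH 12.0 as the fully deprotonated species. pKa was obtained from titration curves of absorbance at suitable wavelengths.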

[10] = Half life in DMSO at 25 degrees celsius was determined; type: ADME

Work on CCCSC1c2cccc(O)c2C(=O)c2c(O)cccc21 yielded an LDH [1] of 117 mU/mL, an IC50 [2] of over 30 µM and a DD [3] of 2.81. For the same compound, the IC50 [4] was 1.2 µM and the IC50 [5] was over 30 µM.

Work on O=C1c2c(O)cccc2C(SCCc2ccccc2)c2cccc(O)c21 yielded an IC50 [2] of over 30 µM, a DD [3] of 2.78 and an IC50 [4] of 4.7 µM. For the same compound, the half-life [6] was 4 h, the half-life [7] was 3 h and the IC50 [5] was 30 µM.

CCOC(=O)CSC1c2cccc(O)c2C(=O)c2c(O)cccc21 gave an IC50 [2] of over 30 µM, a DD [3] of 4.51 and an IC50 [4] of 4.5 µM. For the same compound, the IC50 [5] was over 30 µM.

O=C1c2c(O)cccc2C(Sc2ccc(O)cc2)c2cccc(O)c21 gave an LDH [1] of 148 mU/mL, an IC50 [2] of 3 µM and a half-life [8] of 34 h. It also gave a DD [3] of 3.61, an IC50 [4] of 0.1 µM and a pKa [9] of 6.2. It also gave an IC50 [5] of 2 µM and a half-life [10] of 55 h.

Compound COC(=O)CCSC1c2cccc(O)c2C(=O)c2c(O)cccc21 has an LDH [1] of 133 mU/mL, an IC50 [2] of 27 µM and a DD [3] of 5.25. It also gave an IC50 [4] of 1.1 µM and an IC50 [5] of 15 µM.

O=C(O)CSC1c2cccc(O)c2C(=O)c2c(O)cccc21 showed an IC50 [2] of 30 µM, a DD [3] of 6.12 and an IC50 [4] of over 5 µM. The IC50 [5] was over 30 µM.

For CCCCOC(=O)CSC1c2cccc(O)c2C(=O)c2c(O)cccc21, the IC50 [2] was 30 µM, the DD [3] was 4.19 and the IC50 [4] was 2.1 µM. For the same compound, the IC50 [5] was over 30 µM.

With O=C1c2c(O)cccc2C(SCC(O)CO)c2cccc(O)c21 (stereo not given) the IC50 [2] was over 30 µM, the DD [3] was 2.45 and the IC50 [4] was 1.7 µM. It also gave an IC50 [5] of 9 µM.

Work on COc1ccc(SC2c3cccc(O)c3C(=O)c3c(O)cccc32)cc1 yielded an LDH [1] of 137 mU/mL, an IC50 [2] of 30 µM and a half-life [8] of 21 h. It also gave a DD [3] of 1.59, an IC50 [4] of 1.7 µM and a pKa [9] of 7.9. For the same compound, the IC50 [5] was 3 µM and the half-life [10] was 32 h.

With COc1ccc(CSC2c3cccc(O)c3C(=O)c3c(O)cccc32)cc1 the IC50 [2] was 30 µM, the half-life [8] was 5 h and the DD [3] was 5.01. For the same compound, the IC50 [4] was 3 µM, the pKa [9] was 6.1 and the IC50 [5] was over 30 µM. It also gave a half-life [10] of 23 h.

Compound Nc1ccccc1SC1c2cccc(O)c2C(=O)c2c(O)cccc21 has an LDH [1] of 255 mU/mL, an IC50 [2] of 6 µM and a half-life [8] of 20 h. The DD [3] was 4.76, the IC50 [4] was 0.1 µM and the pKa [9] was 8.4. For the same compound, the IC50 [5] was 2 µM and the half-life [10] was 26 h.

For O=C1c2c(O)cccc2C(SCc2ccccc2)c2cccc(O)c21, the IC50 [2] was 30 µM, the DD [3] was 3.74 and the IC50 [4] was 1.4 µM. It also gave an IC50 [5] of over 30 µM.

O=C1c2c(O)cccc2C(Sc2ccccc2O)c2cccc(O)c21 gave an LDH [1] of 174 mU/mL, an IC50 [2] of 30 µM and a DD [3] of 3.7. It also gave an IC50 [4] of 1.7 µM and an IC50 [5] of 5 µM.

Work on CC(SC1c2cccc(O)c2C(=O)c2c(O)cccc21)C(=O)O (stereo not given) yielded an IC50 [2] of 15 µM, a DD [3] of 9.34 and an IC50 [4] of 0.2 µM. For the same compound, the IC50 [5] was over 30 µM.

O=C(O)CCSC1c2cccc(O)c2C(=O)c2c(O)cccc21 gave an IC50 [2] of 30 µM, a DD [3] of 6.34 and an IC50 [4] of 1.9 µM. For the same compound, the IC50 [5] was 2 µM.

With COc1ccccc1SC1c2cccc(O)c2C(=O)c2c(O)cccc21 the IC50 [2] was 3 µM, the DD [3] was 4.33 and the IC50 [4] was 4.2 µM. It also gave an IC50 [5] of 6 µM.

COc1cccc(SC2c3cccc(O)c3C(=O)c3c(O)cccc32)c1 gave an IC50 [2] of 30 µM, a DD [3] of 4.29 and an IC50 [4] of 1.8 µM.

For CCOC(=O)CCSC1c2cccc(O)c2C(=O)c2c(O)cccc21, the LDH [1] was 124 mU/mL, the IC50 [2] was 30 µM and the DD [3] was 5.52. For the same compound, the IC50 [4] was 1.6 µM and the IC50 [5] was over 30 µM.

Work on NC(CSC1c2cccc(O)c2C(=O)c2c(O)cccc21)C(=O)O (stereo not given) yielded an IC50 [2] of 30 µM, a DD [3] of 2.33 and an IC50 [4] of over 5 µM. It also gave an IC50 [5] of over 30 µM.

O=C1c2c(O)cccc2C(SCCO)c2cccc(O)c21 showed an LDH [1] of 136 mU/mL, an IC50 [2] of over 30 µM and a DD [3] of 2.49. The IC50 [4] was 1.2 µM and the IC50 [5] was 2 µM.

CCCCOC(=O)CCSC1c2cccc(O)c2C(=O)c2c(O)cccc21 showed an IC50 [2] of 30 µM, a half-life [8] of 2 h and a DD [3] of 5.38. For the same compound, the IC50 [4] was 2.3 µM, the pKa [9] was 5.7 and the IC50 [5] was 30 µM. For the same compound, the half-life [10] was 11 h.

For O=C1c2c(O)cccc2C(SCCCS)c2cccc(O)c21, the LDH [1] was 369 mU/mL, the IC50 [2] was 30 µM and the DD [3] was 4.09. For the same compound, the IC50 [4] was 0.8 µM and the IC50 [5] was over 30 µM.

In the case of O=C1c2c(O)cccc2C(SCCCc2ccccc2)c2cccc(O)c21, the DD [3] is reported as 2.71 and the IC50 [4] is reported as over 5 µM.

Work on O=C1c2c(O)cccc2C(Sc2ccccc2)c2cccc(O)c21 yielded an IC50 [2] of 30 µM, a half-life [8] of 12 h and a DD [3] of 4.13. The IC50 [4] was 3.7 µM, the pKa [9] was 5.4 and the IC50 [5] was 8 µM. The half-life [10] was 28 h.

Nc1ccc(SC2c3cccc(O)c3C(=O)c3c(O)cccc32)cc1 gave an LDH [1] of 184 mU/mL, an IC50 [2] of over 30 µM and a DD [3] of 1.49. It also gave an IC50 [4] of 0.9 µM and an IC50 [5] of 7 µM.

CCSC1c2cccc(O)c2C(=O)c2c(O)cccc21 showed an IC50 [2] of over 30 µM, a DD [3] of 4.23 and an IC50 [4] of 1.4 µM. It also gave an IC50 [5] of over 30 µM.

Work on COC(=O)CSC1c2cccc(O)c2C(=O)c2c(O)cccc21 yielded an IC50 [2] of over 30 µM, a DD [3] of 4.89 and an IC50 [4] of 1.9 µM. The IC50 [5] was 13 µM.
